Laboratory results from PMC3983365 (Journal of medicinal chemistry, 2014).

Columns and labels:
Hsp90 = Hsp90 binding assay; conditions: read-out: Hsp90 binding; binding to SKBr3 cell extracts; competition with GM-Cy3B
Aqueous solubility = assay type: physicochemical
Hsp70 = conditions: read-out: Kd for Hsp70; cited from earlier work
c-Met = c-Met (Homo sapiens, UniProt P08581); assay: scanMAX kinase screen, c-Met; assay type: binding; conditions: at 10 μM
Method in brief: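 Kinase-tagged T7 phage (BL21-derived E. coli host) or HEK-293-made DNA-tagged kinase competed against an immobilised active-site ligand on streptavidin magnetic beads, with test compound at 10 μM (from 40× DMSO stock). Run in SeaBlock/PBS/Tween/DTT binding buffer for 1 h at room temperature. Beads then washed and eluted with 0.5 μM non-biotinylated ligand; kinase in eluate quantified by qPCR.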

scanMAX 402 kinase panel = assay: scanMAX kinase screen; assay type: binding; conditions: at 10 μM
Method in brief: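 Competition binding: DNA-tagged kinases (T7 phage in BL21-derived E. coli lysates, or HEK-293-expressed) mixed with biotinylated-ligand streptavidin magnetic beads and test compound (10 μM; 40× DMSO stocks) in SeaBlock/0.17× PBS/Tween 20/6 mM DTT, 1 h RT. Beads washed, eluted 30 min with 0.5 μM free ligand; bound kinase by qPCR. S-score: kinases bound divided by distinct non-mutant kinases tested.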

PARP = PARP cleavage by Western blot in SKBr3; assay type: cell-based; conditions: Homo sapiens, SK-BR-3, read-out: cPARP (PARP cleavage)
Method in brief: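 SK-BR-3 cells grown in DME/F12 with 10% FBS, 1% L-glutamine and penicillin/streptomycin to 60–70% confluence, then exposed to test compound or DMSO vehicle. Lysed in 50 mM Tris pH 7.4, 150 mM NaCl, 1% NP-40; protein by BCA. 10–50 μg lysate run on SDS–PAGE, blotted to nitrocellulose, probed with rabbit anti-PARP p85 fragment (1:500), then peroxidase secondary (1:3000).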

[1] = LC/MS–MS analyses of cellular extracts; assay type: in vitro ADME; conditions: after 10 min of incubation; data not shown

Chain of c-Met (P08581 25-1390): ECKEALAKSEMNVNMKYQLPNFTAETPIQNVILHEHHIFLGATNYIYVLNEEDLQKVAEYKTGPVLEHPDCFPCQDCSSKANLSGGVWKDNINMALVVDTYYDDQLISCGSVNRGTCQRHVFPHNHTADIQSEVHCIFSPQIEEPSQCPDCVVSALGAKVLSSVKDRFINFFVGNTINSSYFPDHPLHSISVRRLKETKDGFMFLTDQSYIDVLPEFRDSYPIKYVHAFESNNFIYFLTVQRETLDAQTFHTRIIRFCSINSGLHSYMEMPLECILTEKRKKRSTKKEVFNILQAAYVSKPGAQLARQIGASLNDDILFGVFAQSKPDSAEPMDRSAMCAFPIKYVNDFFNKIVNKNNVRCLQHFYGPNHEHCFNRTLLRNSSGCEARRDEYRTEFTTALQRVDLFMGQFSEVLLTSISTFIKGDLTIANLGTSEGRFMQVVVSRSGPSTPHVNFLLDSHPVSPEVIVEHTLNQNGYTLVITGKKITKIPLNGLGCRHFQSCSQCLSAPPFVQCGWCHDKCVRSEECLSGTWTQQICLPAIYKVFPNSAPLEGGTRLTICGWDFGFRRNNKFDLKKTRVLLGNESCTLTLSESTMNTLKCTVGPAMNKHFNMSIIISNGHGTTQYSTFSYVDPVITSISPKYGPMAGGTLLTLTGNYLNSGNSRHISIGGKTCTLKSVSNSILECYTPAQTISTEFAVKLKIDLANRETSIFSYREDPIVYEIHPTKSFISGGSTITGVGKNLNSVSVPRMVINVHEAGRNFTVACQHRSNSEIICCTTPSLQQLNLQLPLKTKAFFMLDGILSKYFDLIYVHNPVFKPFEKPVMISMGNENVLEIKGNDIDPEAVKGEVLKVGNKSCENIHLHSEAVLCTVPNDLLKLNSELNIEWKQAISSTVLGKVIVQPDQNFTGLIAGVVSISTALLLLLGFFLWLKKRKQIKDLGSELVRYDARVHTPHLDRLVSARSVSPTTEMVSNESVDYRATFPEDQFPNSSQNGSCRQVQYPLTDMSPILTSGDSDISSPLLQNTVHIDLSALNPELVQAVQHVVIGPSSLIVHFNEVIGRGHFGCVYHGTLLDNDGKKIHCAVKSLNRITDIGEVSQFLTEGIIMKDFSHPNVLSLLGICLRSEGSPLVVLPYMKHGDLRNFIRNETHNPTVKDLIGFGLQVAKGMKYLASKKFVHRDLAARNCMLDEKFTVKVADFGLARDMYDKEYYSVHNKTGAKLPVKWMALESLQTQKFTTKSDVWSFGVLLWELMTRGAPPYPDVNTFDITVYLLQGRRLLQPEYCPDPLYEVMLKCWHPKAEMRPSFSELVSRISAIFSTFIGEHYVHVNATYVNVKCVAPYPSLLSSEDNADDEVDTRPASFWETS

Work on C=CC(=O)Nc1ccnc(Sc2c(OC)nc(N3CCN(C)CC3)nc2OC)n1 [27a, N-(2-((4,6-Dimethoxy-2-(4-methylpiperazin-1-yl)pyrimidin-5-yl)-thio)pyrimidin-4-yl)acrylamide] yielded an IC50 (Hsp90) of over 500 µM.
Molecule C=CC(=O)Nc1cc(N)nc(Sc2c(OC)nc(N)nc2OC)n1 [compound 31, N-(6-Amino-2-((2-amino-4,6-dimethoxypyrimidin-5-yl)thio)-pyrimidin-4-yl)acrylamide] has an IC50 (Hsp90) of over 500 µM.
In the case of C=CC(=O)Nc1ccnc(Sc2c(OC)nc(N3CCCC3)nc2OC)n1 [27d, N-(2-((4,6-Dimethoxy-2-(pyrrolidin-1-yl)pyrimidin-5-yl)thio)-pyrimidin-4-yl)acrylamide], the aqueous solubility (Aqueous solubility) is reported as “poor aqueous solubility” and the IC50 (Hsp90) is reported as over 500 µM.
In the case of N#Cc1ccc(COC[C@H]2O[C@@H](n3c(NCc4ccc(Cl)c(Cl)c4)nc4c(N)ncnc43)[C@H](O)[C@@H]2O)cc1 [compound 7, reference compound], the Kd (Hsp70) is listed as 0.3 µM.
In the case of Nc1ncnc2c1ncn2[C@@H]1O[C@H](COP(=O)(O)OP(=O)(O)O)[C@@H](O)[C@H]1O [ADP], the Kd (Hsp70) is given as 0.11 to 0.5 µM.
C=CC(=O)Nc1cc(N)nc(Sc2c(OCC)nc(N3CCN(C)CC3)nc2OCC)n1 [20a, N-(6-Amino-2-((4,6-diethoxy-2-(4-methylpiperazin-1-yl)-pyrimidin-5-yl)thio)pyrimidin-4-yl)acrylamide] showed an IC50 (Hsp90) of over 500 µM.
In the case of C=CC(=O)Nc1cc(N)nc(Sc2c(OC)nc(N3CCN(C)CC3)nc2OC)n1 [17a, N-(6-Amino-2-((4,6-dimethoxy-2-(4-methylpiperazin-1-yl)-pyrimidin-5-yl)thio)pyrimidin-4-yl)acrylamide], the IC50 (Hsp90) is reported as over 500 µM, the “kinase hit in scanMAX screen” value (c-Met) is reported as “potential low-affinity kinase hit” and the “activity against the scanMAX 402 kinase panel” value (scanMAX 402 kinase panel) is reported as “inert”. For the same molecule, the EC50 (PARP) was 2 µM.
With O=c1c(O)c(-c2cc(O)c(O)c(O)c2)oc2cc(O)cc(O)c12 [compound 4, myricetin, reference compound] the EC50 (PARP) was over 100 µM and the “stability in the cells (agent detected in cellular extracts)” value [1] was “virtually undetectable”.
In the case of C=CC(=O)Nc1cccc(Sc2c(OC)nc(N3CCOCC3)nc2OC)c1 [compound 37, N-(3-((4,6-Dimethoxy-2-morpholinopyrimidin-5-yl)thio)phenyl)-acrylamide], the IC50 (Hsp90) is reported as over 500 µM.
C=CC(=O)Nc1cc(N)nc(Sc2c(OCC)nc(N3CCCCC3)nc2OCC)n1 [20c, N-(6-Amino-2-((4,6-diethoxy-2-(piperidin-1-yl)pyrimidin-5-yl)-thio)pyrimidin-4-yl)acrylamide] gave an IC50 (Hsp90) of over 500 µM.
C=CC(=O)Nc1ccnc(Sc2c(C)nc(N3CCN(C)CC3)nc2C)n1 [42a, N-(2-((4,6-Dimethyl-2-(4-methylpiperazin-1-yl)pyrimidin-5-yl)-thio)pyrimidin-4-yl)acrylamide] showed an IC50 (Hsp90) of over 500 µM and an EC50 (PARP) of 5 µM.
C=CC(=O)Nc1cc(N)nc(Sc2c(OC)nc(N3CCN(CCOCCOCCOCCO)CC3)nc2OC)n1 [44a] gave an IC50 (Hsp90) of over 500 µM.
C=C(C)C(=O)Nc1ccnc(Sc2c(C)nc(N3CCN(C)CC3)nc2C)n1 [42c, N-(2-((4,6-Dimethyl-2-(4-methylpiperazin-1-yl)pyrimidin-5-yl)-thio)pyrimidin-4-yl)methacrylamide] showed an IC50 (Hsp90) of over 500 µM.
C=CC(=O)Nc1cc(N)nc(Sc2c(OC)nc(N3CCN(C)CC3)nc2OCCOCCOCCOCCO)n1 [45a] gave an IC50 (Hsp90) of over 500 µM.
